Measurements: ChEMBL document CHEMBL4004836, “Design, synthesis and anticancer properties of IsoCombretaQuinolines as potent tubulin assembly inhibitors” (Eur J Med Chem, 2017)
Active and inactive are the calls of the source. The rule behind the calls is not given here.

Tests used:
[1] = Cytotoxicity against human U87 cells assessed as decrease in cell growth after 72 hrs by resazurin dye-based fluorimetric method; assay type: functional, U-87MG ATCC; conditions: U-87 MG
Procedure, shortened: (§1)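 Lines grown in RPMI 1640 with 10% FCS and 1% glutamine, 37 °C, 5% CO2. K562R is a doxorubicin-resistant K562 line. Seeded 5 × 10^3 cells/well, compound in DMSO (<0.1%) added after 24 h, then 72 h exposure. Resazurin for 2 h, fluorescence ex 560/em 590 nm. IC50 from 50% fluorescence drop versus untreated cells. Triplicate, averaged.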

[2] = Inhibition of sheep brain tubulin assembly by DAPI staining-based fluorimetric method; parameters: species or system Ovis aries
Procedure, shortened: (§2)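 Sheep brain tubulin purified by two assembly-disassembly cycles, about 2-3 mg/mL in 0.1 M MES, 0.5 mM MgCl2, 1 mM EGTA, 1 mM GTP, pH 6.6. Assembly followed by DAPI fluorescence at 37 °C. IC50 = concentration halving maximum assembly rate versus no compound. Single-point values given as % inhibition at 100 µM. Mean of three experiments.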

K562 = assay: Cytotoxicity against human K562 cells assessed as decrease in cell growth after 72 hrs by resazurin dye-based fluorimetric method; assay type: functional; conditions: K562, 72 h; procedure, shortened: as §1
K-562R = assay: Cytotoxicity against human K562R cells assessed as decrease in cell growth after 72 hrs by resazurin dye-based fluorimetric method; assay type: functional; procedure, shortened: as §1
A549 [3] = assay: Cytotoxicity against human A549 cells assessed as decrease in cell growth after 72 hrs by resazurin dye-based fluorimetric method; assay type: functional; conditions: A549, 72 h
Procedure, shortened: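 A549 grown in DMEM (4.5 g/L glucose, 10% FCS, 1% glutamine), 37 °C, 5% CO2. Seeded 5 × 10^3 cells/well, compound in DMSO (<0.1%) added after 24 h, 72 h exposure. Resazurin (CellTiter-Blue) for 2 h, fluorescence ex 560/em 590 nm. IC50 = concentration halving fluorescence versus untreated cells. Triplicate; mean of three experiments.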

HCT-116 = assay: Cytotoxicity against human HCT116 cells assessed as decrease in cell growth after 72 hrs by resazurin dye-based fluorimetric method; assay type: functional; conditions: HCT-116, 72 h; procedure, shortened: as §1
A549 [4] = assay: Cell cycle arrest in human A549 cells assessed as accumulation at G2/M phase at 10 nM after 24 hrs by propidium iodide staining-based flow cytometric method; assay type: functional
Procedure, shortened: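 Exponentially growing A549 cells exposed for 24 h to 0.5, 1, 5 or 10 nM, with DMSO alone as control. DNA content read by propidium iodide staining and flow cytometry to give the cell-cycle profile.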

A549 [5] = assay: Induction of microtubule network fragmentation in human A549 cells after 24 hrs by DAPI staining-based inverted microscopic method; assay type: cell-based
Procedure, shortened: (§3)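 A549 cells on chamber slides, 24 h with or without compound. Fixed in 2% paraformaldehyde for 30 min, permeabilized with 0.25% Triton X-100, blocked with 1% BSA/10% goat serum. Mouse anti-β-tubulin overnight at 4 °C, then Alexa 647 secondary with Hoechst 33258 for 2 h, Alexa 488 phalloidin for F-actin. Imaged by inverted microscope, 60X oil objective.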

A549 [6] = assay: Disruption of microtubule network organization in human A549 cells assessed as decrease in mitotic spindle formation after 24 hrs by DAPI staining-based inverted microscopic method; assay type: cell-based; procedure, shortened: as §3
Ovis aries = species: Ovis aries; assay: Inhibition of sheep brain tubulin assembly at 100 uM by DAPI staining-based fluorimetric method relative to control; procedure, shortened: as §2

Row | Compound | IC50 [1] [nM] | IC50 [2] [nM] | IC50 (K562) [nM] | IC50 (K-562R) [nM] | IC50 (A549 [3]) [nM] | IC50 (HCT-116) [nM] | Activity (A549 [4]) | Activity (A549 [5]) | Activity (A549 [6]) | inhibition (Ovis aries) [%]
1 | C=C(c1ccc(OC)c(O)c1)c1cc(C)nc2ccccc12 | 1.5 | 3900 | 1.8 | 2.4 | 0.4 | 0.9 | Active | Dose-dependent effect | Dose-dependent effect | –
2 | C=C(c1ccc(OC)cc1)c1cc(C(=O)OC)nc2ccccc12 | 2.3 | 3900 | 88 | 18 | – | 160 | – | – | – | –
3 | C=C(c1ccc(OC)cc1)c1cc(C(=O)O)nc2ccccc12 | 75 | – | – | – | – | – | – | – | – | 29
4 | C=C(c1ccc(OC)c(O)c1)c1cc(OC)c(OC)c(OC)c1 | 7.8 | 2000 | 0.8 | 1.1 | 8.2 | – | – | – | – | –
5 | COc1ccc(C(=CC#N)c2cc(C)nc3ccccc23)cc1 | 0.25 | 1900 | 17 | 6.6 | 79 | 13.2 | – | – | – | –
6 | COc1ccc(C(=O)c2cc(C)nc3ccccc23)cc1 | 25 | 7200 | 139 | 52 | – | 130 | – | – | – | –
7 | C=C(c1ccc(OC)cc1)c1cc(C(F)(F)F)nc2ccccc12 | 21.7 | – | – | – | – | – | – | – | – | –
8 | C=C(c1ccc(OC)c(O)c1)c1nc(C)nc2ccccc12 | 6.1 | 600 | – | – | – | – | – | – | – | –
9 | C=C(c1ccc(OC)cc1)c1nc2ccccc2nc1C | 690 | – | – | – | – | – | – | – | – | 24
10 | C=C(c1ccc(OC)c(F)c1)c1cc(C)nc2ccccc12 | 4 | 2200 | 5 | 2.4 | 9.5 | 9.6 | – | – | – | –
11 | C=C(c1ccc(OC)cc1)c1nc(C)nc2ccccc12 | 40 | – | – | – | – | – | – | – | – | –
12 | C=C(c1ccc(OC)cc1)c1cc(CO)nc2ccccc12 | 390 | 14300 | – | – | – | – | – | – | – | –
13 | C=C(c1ccc(OC)cc1)c1cc(C)nc2ccccc12 | 21 | 1100 | 17 | 0.7 | 18.5 | 3 | – | – | – | –
14 | C=C(c1ccc(OC)cc1)c1cc(C#N)nc2ccccc12 | 1 | 1100 | 9 | 0.9 | 50 | 1.6 | – | – | – | –
15 | C=C(c1ccc(OC)cc1)c1cc(C(N)=O)nc2ccccc12 | 240 | 23800 | – | – | – | – | – | – | – | –
16 | C=C(c1ccc(OC)cc1)c1cc(C)cc2ccccc12 | 140 | 17100 | – | – | – | – | – | – | – | –
17 | C=C(c1ccc(OC)cc1)c1nc(C)cc2ccccc12 | 300 | – | – | – | – | – | – | – | – | 53
